The source made the active and inactive calls. No cut-off for these calls is given here.
Key:
[1] = tested on: Tyrosine-protein kinase ABL1 (Homo sapiens), P00519 [E255K]; assay: Inhibition of partial length human ABL1 E255K mutant phosphorylation expressed in mammalian system at 1 uM
Outline: (§1)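 Single-point screen within a 97-kinase profiling panel, with the test compound at 1 µM.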

[2] = Permeability across MDCK cells; format: ADME, cell-based, Canis lupus familiaris; settings: dog, read-out: permeability
Outline: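 Measured across a confluent MDCK cell monolayer; apparent permeability is reported together with the efflux ratio.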

[3] = tested on: Tyrosine-protein kinase ABL1 (Homo sapiens), P00519 [T315I]; assay: Inhibition of partial length human ABL1 T315I mutant phosphorylation expressed in mammalian system at 1 uM; outline: as §1
[4] = target: ALK tyrosine kinase receptor (Homo sapiens) (UniProt Q9UM73); assay: Inhibition of partial length human ALK expressed in mammalian system at 1 uM; outline: as §1
[5] = target: Aurora kinase A (Homo sapiens) (UniProt O14965); assay: Inhibition of partial length human Aurora A expressed in mammalian system at 1 uM; outline: as §1
[6] = target: Aurora kinase B (Homo sapiens) (UniProt Q96GD4); assay: Inhibition of partial length human Aurora B expressed in mammalian system at 1 uM; outline: as §1
[7] = target: Bone morphogenetic protein receptor type-2 (Homo sapiens) (UniProt Q13873); assay: Inhibition of partial length human BMPR2 expressed in mammalian system at 1 uM; outline: as §1
[8] = target: Cyclin-dependent kinase 2 (Homo sapiens) (UniProt P24941); assay: Inhibition of partial length human CDK2 expressed in bacterial system at 1 uM; outline: as §1
[9] = target: Cyclin-dependent kinase 3 (Homo sapiens) (UniProt Q00526); assay: Inhibition of partial length human CDK3 expressed in bacterial system at 1 uM; outline: as §1
[10] = target: Cyclin-dependent kinase 7 (Homo sapiens) (UniProt P50613); assay: Inhibition of partial length human CDK7 expressed in mammalian system at 1 uM; outline: as §1
[11] = target: Macrophage colony-stimulating factor 1 receptor (Homo sapiens) (UniProt P07333); assay: Inhibition of partial length human CSF1R expressed in bacterial system at 1 uM; outline: as §1
[12] = target: Mitogen-activated protein kinase 3 (Homo sapiens) (UniProt P27361); assay: Inhibition of partial length human ERK1 expressed in bacterial system at 1 uM; outline: as §1
[13] = target: Focal adhesion kinase 1 (Homo sapiens) (UniProt Q05397); assay: Inhibition of partial length human FAK expressed in bacterial system at 1 uM; outline: as §1
[14] = target: Inhibitor of nuclear factor kappa-B kinase subunit alpha (Homo sapiens) (UniProt O15111); assay: Inhibition of partial length human IKKalpha expressed in mammalian system at 1 uM; outline: as §1
[15] = target: Insulin receptor (Homo sapiens) (UniProt P06213); assay: Inhibition of partial length human INSR expressed in mammalian system at 1 uM; outline: as §1
[16] = target: Tyrosine-protein kinase JAK2 (Homo sapiens) (UniProt O60674); assay: Inhibition of partial length human JAK2 JH1 catalytic domain expressed in mammalian system at 1 uM; outline: as §1
[17] = target: Mitogen-activated protein kinase 10 (Homo sapiens) (UniProt P53779); assay: Inhibition of partial length human JNK3 expressed in mammalian system at 1 uM; outline: as §1
[18] = target: MAP/microtubule affinity-regulating kinase 3 (Homo sapiens) (UniProt P27448); assay: Inhibition of partial length human MARK3 expressed in bacterial system at 1 uM; outline: as §1
[19] = target: Dual specificity mitogen-activated protein kinase kinase 1 (Homo sapiens) (UniProt Q02750); assay: Inhibition of partial length human MEK1 expressed in mammalian system at 1 uM; outline: as §1
[20] = target: Hepatocyte growth factor receptor (Homo sapiens) (UniProt P08581); assay: Inhibition of partial length human MET expressed in bacterial system at 1 uM
Outline: (§2)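 Single-concentration screen across a panel of 97 kinases, with the test compound at 1 uM.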

[21] = target: Mitogen-activated protein kinase kinase kinase 9 (Homo sapiens) (UniProt P80192); assay: Inhibition of partial length human MLK1 expressed in bacterial system at 1 uM; outline: as §2
[22] = target: Mitogen-activated protein kinase 14 (Homo sapiens) (UniProt Q16539); assay: Inhibition of partial length human p38alpha expressed in bacterial system at 1 uM; outline: as §2
[23] = target: Serine/threonine-protein kinase PAK 2 (Homo sapiens) (UniProt Q13177); assay: Inhibition of partial length human PAK2 expressed in bacterial system at 1 uM; outline: as §2
[24] = target: Serine/threonine-protein kinase PAK 4 (Homo sapiens) (UniProt O96013); assay: Inhibition of partial length human PAK4 expressed in bacterial system at 1 uM; outline: as §2
[25] = target: Phosphatidylinositol 4,5-bisphosphate 3-kinase catalytic subunit gamma isoform (Homo sapiens) (UniProt P48736); assay: Inhibition of partial length human PIK3Cgamma expressed in mammalian system at 1 uM; outline: as §2
[26] = target: Serine/threonine-protein kinase pim-2 (Homo sapiens) (UniProt Q9P1W9); assay: Inhibition of partial length human PIM2 expressed in bacterial system at 1 uM; outline: as §2
[27] = target: Serine/threonine-protein kinase PLK1 (Homo sapiens) (UniProt P53350); assay: Inhibition of partial length human PLK1 expressed in mammalian system at 1 uM; outline: as §2
[28] = target: Ribosomal protein S6 kinase alpha-2 (Homo sapiens) (UniProt Q15349); assay: Inhibition of N-terminal partial length human RSK2 kinase domain 1 expressed in mammalian system at 1 uM; outline: as §1
[29] = target: High affinity nerve growth factor receptor (Homo sapiens) (UniProt P04629); assay: Inhibition of partial length human TRKA expressed in mammalian system at 1 uM; outline: as §2
[30] = Half life in human plasma; format: ADME, cell-free
Outline: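 Plasma stability was measured in human and rat plasma, with half-life reported in hours.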

NCI-H460 = assay: Antiproliferative activity against human NCI-H460 cells assessed as change in phenotypic response measured after prolonged treatment; format: functional, cell-based
HeLa [31] = assay: Antiproliferative activity against human HeLa cells assessed as change in phenotypic response measured after prolonged treatment; format: functional, cell-based
HCT-116 [32] = assay: Antiproliferative activity against human HCT116 cells assessed as change in phenotypic response measured after prolonged treatment; format: functional, cell-based
BJ = assay: Cytotoxicity against human BJ cells assessed as change in phenotypic response up to 50 uM; format: cell-based
MRC5 [33] = assay: Cytotoxicity against human MRC5 cells assessed as change in phenotypic response up to 50 uM; format: cell-based
A549 = assay: Antiproliferative activity against human A549 cells assessed as change in phenotypic response up to 50 uM; format: functional, cell-based
HeLa [34] = assay: Antiproliferative activity against human HeLa cells assessed as change in phenotypic response up to 50 uM; format: functional, cell-based
HCT-116 [35] = assay: Antiproliferative activity against human HCT116 cells assessed as change in phenotypic response up to 50 uM; format: functional, cell-based
SW480 = assay: Antiproliferative activity against human SW480 cells assessed as change in phenotypic response up to 50 uM; format: functional, cell-based
MRC5 [36] = assay: Cytotoxicity against human MRC5 cells assessed as change in phenotypic response measured after prolonged treatment; format: cell-based
UOK 262 [37] = assay: Antiproliferative activity against human UOK 262 cells assessed as change in phenotypic response up to 50 uM; format: functional, cell-based
UOK 262 [38] = assay: Antiproliferative activity against human UOK 262 cells assessed as change in phenotypic response measured after prolonged treatment; format: functional, cell-based

Aurora kinase B (Homo sapiens), sequence (Q96GD4 whole entry): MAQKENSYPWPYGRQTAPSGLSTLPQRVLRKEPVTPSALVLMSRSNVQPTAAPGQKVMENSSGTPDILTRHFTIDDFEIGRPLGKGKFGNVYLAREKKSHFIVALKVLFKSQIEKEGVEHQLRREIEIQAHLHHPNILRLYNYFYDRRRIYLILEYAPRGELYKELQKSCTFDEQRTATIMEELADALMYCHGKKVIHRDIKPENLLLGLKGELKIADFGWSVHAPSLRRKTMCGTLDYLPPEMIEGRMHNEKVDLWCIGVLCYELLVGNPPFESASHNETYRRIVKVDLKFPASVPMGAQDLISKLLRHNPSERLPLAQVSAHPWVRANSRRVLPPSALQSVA
High affinity nerve growth factor receptor (Homo sapiens), sequence (P04629 33-796 limits assumed): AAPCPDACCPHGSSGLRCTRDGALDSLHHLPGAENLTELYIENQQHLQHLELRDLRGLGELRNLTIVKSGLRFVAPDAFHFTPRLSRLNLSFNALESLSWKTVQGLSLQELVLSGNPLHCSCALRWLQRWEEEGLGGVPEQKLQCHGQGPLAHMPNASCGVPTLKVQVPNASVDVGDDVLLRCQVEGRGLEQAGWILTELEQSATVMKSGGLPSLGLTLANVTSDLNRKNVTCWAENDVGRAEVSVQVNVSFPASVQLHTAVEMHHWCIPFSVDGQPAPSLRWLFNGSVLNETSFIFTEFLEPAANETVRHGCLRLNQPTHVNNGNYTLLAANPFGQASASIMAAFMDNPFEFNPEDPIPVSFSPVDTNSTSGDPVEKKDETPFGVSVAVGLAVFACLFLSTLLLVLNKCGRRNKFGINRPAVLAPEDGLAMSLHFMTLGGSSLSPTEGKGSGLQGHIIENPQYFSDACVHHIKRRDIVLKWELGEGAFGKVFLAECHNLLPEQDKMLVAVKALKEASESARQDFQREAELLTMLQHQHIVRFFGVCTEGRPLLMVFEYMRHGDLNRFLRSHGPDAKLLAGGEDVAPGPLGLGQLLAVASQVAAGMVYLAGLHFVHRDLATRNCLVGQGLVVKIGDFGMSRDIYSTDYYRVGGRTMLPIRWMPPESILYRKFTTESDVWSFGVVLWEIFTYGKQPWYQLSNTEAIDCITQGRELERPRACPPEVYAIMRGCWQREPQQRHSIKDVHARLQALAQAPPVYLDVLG
Focal adhesion kinase 1 (Homo sapiens), sequence (Q05397 2-1052 limits assumed): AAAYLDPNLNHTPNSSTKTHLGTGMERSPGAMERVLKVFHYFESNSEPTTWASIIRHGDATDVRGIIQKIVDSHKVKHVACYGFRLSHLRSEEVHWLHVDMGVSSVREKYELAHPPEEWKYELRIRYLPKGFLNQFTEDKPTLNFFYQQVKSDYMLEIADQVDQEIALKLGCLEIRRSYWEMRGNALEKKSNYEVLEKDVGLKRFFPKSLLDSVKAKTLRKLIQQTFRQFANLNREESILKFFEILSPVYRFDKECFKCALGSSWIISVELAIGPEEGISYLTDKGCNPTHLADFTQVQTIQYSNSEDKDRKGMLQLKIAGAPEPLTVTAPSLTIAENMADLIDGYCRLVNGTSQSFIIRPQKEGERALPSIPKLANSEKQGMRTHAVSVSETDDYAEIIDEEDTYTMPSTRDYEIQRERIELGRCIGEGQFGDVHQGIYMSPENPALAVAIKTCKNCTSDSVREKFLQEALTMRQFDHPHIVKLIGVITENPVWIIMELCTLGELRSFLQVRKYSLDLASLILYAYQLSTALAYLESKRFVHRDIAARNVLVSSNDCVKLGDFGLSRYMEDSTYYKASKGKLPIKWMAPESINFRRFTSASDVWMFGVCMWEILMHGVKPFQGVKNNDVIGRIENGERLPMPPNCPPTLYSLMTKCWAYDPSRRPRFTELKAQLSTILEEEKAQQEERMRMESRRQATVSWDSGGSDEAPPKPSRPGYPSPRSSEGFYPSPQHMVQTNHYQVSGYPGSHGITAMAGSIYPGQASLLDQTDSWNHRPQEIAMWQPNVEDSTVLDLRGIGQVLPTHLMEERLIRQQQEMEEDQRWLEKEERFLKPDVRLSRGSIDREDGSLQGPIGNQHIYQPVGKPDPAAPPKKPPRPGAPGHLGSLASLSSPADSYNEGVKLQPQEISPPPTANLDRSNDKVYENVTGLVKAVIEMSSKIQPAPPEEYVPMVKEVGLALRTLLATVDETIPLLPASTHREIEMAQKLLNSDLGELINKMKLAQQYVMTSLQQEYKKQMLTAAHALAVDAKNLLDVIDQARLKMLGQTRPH
Cyclin-dependent kinase 3 (Homo sapiens), sequence (Q00526 whole entry, looked up): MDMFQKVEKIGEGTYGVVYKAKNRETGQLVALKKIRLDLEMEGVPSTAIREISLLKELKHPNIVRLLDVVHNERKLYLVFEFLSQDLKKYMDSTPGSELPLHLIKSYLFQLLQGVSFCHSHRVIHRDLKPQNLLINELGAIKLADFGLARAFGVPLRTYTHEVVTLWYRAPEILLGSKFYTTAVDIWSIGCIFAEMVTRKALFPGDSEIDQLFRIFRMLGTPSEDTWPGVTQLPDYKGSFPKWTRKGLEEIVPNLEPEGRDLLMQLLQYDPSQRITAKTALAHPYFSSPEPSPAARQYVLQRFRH
Hepatocyte growth factor receptor (Homo sapiens), sequence (P08581 whole entry): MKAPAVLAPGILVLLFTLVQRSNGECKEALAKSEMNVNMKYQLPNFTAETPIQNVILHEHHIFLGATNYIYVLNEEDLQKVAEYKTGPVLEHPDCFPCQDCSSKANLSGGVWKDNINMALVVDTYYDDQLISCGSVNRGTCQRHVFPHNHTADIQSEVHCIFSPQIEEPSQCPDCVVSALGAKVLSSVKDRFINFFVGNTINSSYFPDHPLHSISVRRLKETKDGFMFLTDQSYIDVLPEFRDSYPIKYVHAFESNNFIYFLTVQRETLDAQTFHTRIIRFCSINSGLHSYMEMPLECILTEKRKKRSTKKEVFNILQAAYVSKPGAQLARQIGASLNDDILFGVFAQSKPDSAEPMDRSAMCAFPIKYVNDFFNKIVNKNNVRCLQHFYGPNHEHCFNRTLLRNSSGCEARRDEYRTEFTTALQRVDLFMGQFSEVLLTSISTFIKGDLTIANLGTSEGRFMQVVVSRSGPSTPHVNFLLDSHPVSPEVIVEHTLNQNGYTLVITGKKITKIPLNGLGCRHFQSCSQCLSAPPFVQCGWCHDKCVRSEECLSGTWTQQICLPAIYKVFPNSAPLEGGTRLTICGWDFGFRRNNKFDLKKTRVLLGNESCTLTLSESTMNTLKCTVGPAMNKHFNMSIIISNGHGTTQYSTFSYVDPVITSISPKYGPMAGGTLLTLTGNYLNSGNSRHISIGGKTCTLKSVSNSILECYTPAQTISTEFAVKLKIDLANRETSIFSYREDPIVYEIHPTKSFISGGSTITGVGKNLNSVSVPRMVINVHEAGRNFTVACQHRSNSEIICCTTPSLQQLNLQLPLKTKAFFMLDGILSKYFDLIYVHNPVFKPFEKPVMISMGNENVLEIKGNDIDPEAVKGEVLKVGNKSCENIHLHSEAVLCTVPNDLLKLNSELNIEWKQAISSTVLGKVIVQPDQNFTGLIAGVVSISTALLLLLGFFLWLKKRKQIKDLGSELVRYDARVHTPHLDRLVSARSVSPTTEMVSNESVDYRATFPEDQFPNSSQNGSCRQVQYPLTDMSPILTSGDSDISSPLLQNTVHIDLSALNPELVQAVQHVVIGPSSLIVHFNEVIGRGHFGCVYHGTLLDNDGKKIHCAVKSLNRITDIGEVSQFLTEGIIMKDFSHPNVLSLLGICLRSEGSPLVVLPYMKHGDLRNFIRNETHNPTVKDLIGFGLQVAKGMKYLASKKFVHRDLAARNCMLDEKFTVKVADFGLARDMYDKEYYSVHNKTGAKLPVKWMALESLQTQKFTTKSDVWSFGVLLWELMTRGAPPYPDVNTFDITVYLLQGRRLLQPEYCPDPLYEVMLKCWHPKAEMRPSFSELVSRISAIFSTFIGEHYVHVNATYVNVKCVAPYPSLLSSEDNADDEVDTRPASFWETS
Mitogen-activated protein kinase 14 (Homo sapiens), sequence (Q16539 whole entry): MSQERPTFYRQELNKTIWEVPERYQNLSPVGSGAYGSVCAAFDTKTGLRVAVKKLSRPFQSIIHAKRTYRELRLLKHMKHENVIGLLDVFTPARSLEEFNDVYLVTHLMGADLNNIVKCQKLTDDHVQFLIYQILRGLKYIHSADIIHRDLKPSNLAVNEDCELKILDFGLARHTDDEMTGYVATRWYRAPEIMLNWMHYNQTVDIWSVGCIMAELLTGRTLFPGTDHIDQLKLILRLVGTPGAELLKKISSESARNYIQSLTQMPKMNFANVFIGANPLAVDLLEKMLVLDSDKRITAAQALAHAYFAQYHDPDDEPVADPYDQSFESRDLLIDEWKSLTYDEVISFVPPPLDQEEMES
Serine/threonine-protein kinase PLK1 (Homo sapiens), sequence (P53350 whole entry, the tested form may be a part): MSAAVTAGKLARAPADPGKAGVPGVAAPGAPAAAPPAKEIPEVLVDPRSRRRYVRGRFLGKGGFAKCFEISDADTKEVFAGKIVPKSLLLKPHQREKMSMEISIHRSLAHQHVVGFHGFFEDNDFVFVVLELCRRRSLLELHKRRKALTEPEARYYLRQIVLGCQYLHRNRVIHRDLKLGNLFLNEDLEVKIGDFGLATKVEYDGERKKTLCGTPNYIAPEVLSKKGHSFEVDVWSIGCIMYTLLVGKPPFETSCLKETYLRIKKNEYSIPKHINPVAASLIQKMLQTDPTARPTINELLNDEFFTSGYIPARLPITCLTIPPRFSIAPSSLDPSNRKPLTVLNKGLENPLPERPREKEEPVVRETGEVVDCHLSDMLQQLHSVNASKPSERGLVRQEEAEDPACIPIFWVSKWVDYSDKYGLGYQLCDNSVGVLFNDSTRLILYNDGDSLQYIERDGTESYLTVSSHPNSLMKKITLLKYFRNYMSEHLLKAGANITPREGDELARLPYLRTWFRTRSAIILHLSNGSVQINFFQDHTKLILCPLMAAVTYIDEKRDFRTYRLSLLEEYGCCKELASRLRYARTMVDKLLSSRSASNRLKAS

## Cc1cnc(N)nc1OCC(C)(C)CO
[1]
  inhibition: inactive
[2]
  Papp: 32 ×10⁻⁶ cm/s
[3]
  inhibition: inactive
[4]
  inhibition: inactive
[5]
  inhibition: inactive
[6]
  inhibition: inactive
[7]
  inhibition: inactive
[8]
  inhibition: inactive
[9]
  inhibition: inactive
[10]
  inhibition: inactive
[11]
  inhibition: inactive
[12]
  inhibition: inactive
[13]
  inhibition: inactive
[14]
  inhibition: inactive
[15]
  inhibition: inactive
[16]
  inhibition: inactive
[17]
  inhibition: inactive
[18]
  inhibition: inactive
[19]
  inhibition: inactive
[20]
  inhibition: inactive
[21]
  inhibition: inactive
[22]
  inhibition: inactive
[23]
  inhibition: inactive
[24]
  inhibition: inactive
[25]
  inhibition: inactive
[26]
  inhibition: inactive
[27]
  inhibition: inactive
[28]
  inhibition: inactive
[29]
  inhibition: inactive
[30]
  half-life: 58 h
NCI-H460
  Activity: inactive
HeLa [31]
  Activity: inactive
HCT-116 [32]
  Activity: inactive
BJ
  Activity: Non-toxic
MRC5 [33]
  Activity: Non-toxic
A549
  Activity: inactive
HeLa [34]
  Activity: inactive
HCT-116 [35]
  Activity: inactive
SW480
  Activity: inactive
MRC5 [36]
  Activity: Non-toxic
UOK 262 [37]
  Activity: inactive
UOK 262 [38]
  Activity: inactive

— ChEMBL document CHEMBL3779767, “Identification of potent and selective MTH1 inhibitors” (Bioorg Med Chem Lett, 2016)
